How the values were obtained:
DC 2.4 cells [1] = experiment: DC 2.4 activation by flow cytometry; assay type: cell-based; details: 10 μg/mL, 24 h
Summary of the method: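 DC 2.4 cells (1 × 10^6 per well) were cultured 12 h, then exposed to 10 μg test compound or tetrapeptide for 24 h. Staining used DAPI live/dead for viability, anti-CD40 and anti-CD86 for maturation, and anti-IL-4 and anti-TNF-α for function. At least 50,000 cells per sample were read by flow cytometry.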

[2] = test system: RIG-I-like receptor (RLR) signaling pathway; experiment: Transcriptome sequencing analysis of lymph node immune cells; assay type: in vivo, Balb/c mice; details: WGCNA; AAS (Fig. 4g) or naked amantadine (Fig S7)
animal model = details: repeated injections with high dose; ref [28]; cited from earlier work
[3] = test system: immunoregulatory cytokines such as interferons and tumor necrosis factors; details: in vivo and in vitro, ref [29], [30], [31], [32]; cited from earlier work
[4] = naked amantadine; ref [33], [54], [55]; cited from earlier work
[5] = test system: SARS-CoV-2 infection and symptomatology; details: in vivo; cited from earlier work
[6] = naked amantadine; ref [33], [54], [55]; cited from earlier work; remark: listed apart in the source
DC 2.4 cells [7] = experiment: Cellular uptake inhibition; assay type: cell-based; details: read-out: inhibition rate of AAS uptake by DCs
Summary of the method: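 DC 2.4 cells were grown in DMEM with 10% FBS and penicillin/streptomycin at 37 °C, 5% CO2, then seeded at 5 × 10^5 per well for 24 h. Cells were pretreated 1 h with 5 μM cytochalasin B or cytochalasin D, then given 5 μg Cy5-labelled AAS for 2 h. They were washed in PBS/2% FBS, fixed in 2% paraformaldehyde for 10 min, and Cy5 uptake was read by flow cytometry.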

[8] = test system: SARS-CoV-2 B.1.351 pseudovirus; details: in vivo, ip
[9] = test system: SARS-CoV-2 B.1.617.2 pseudovirus; details: in vivo, ip
[10] = test system: IKBKE kinase-dependent activity of IRF3; details: ref [44]; cited from earlier work
STING-dependent IRF3 = details: ref [44]; cited from earlier work

In the case of NC12CC3CC(CC(C3)C1)C2 [amantadine], the “immunostimulation activity against immune cells” value (DC 2.4 cells [1]) is given as “possesses the immunostimulation activity”, the “protein-protein interaction (PPI) network key genes” value [2] is given as “three RLR signaling pathway-related genes (Oasl2, RIG-I and IRF3) located in the central position” and the adverse reactions (animal model) is given as “not observed”. For the same molecule, the “secretion of immunoregulatory cytokines” value [3] was “increase the secretion of multiple immunoregulatory cytokines”, the water solubility [4] was “unsatisfactory water solubility” and the “prevention of SARS-CoV-2 infection and symptomatology” value [5] was “can prevent SARS-CoV-2 infection and symptomatology”. For the same molecule, the “half-life period in vivo” value [6] was “short half-life period”.

In the case of C=C1[C@@H](C)[C@H]2[C@H](Cc3ccccc3)NC(=O)[C@]23OC(=O)/C=C/[C@H](O)CCC[C@@H](C)C/C=C/[C@H]3[C@@H]1O [cytochalasin B], the inhibition at 5 µM (DC 2.4 cells [7]) was 11.7%.

For CN(C)c1ccc(C(=C2C=CC(=[N+](C)C)C=C2)c2ccccc2)cc1.CN(C)c1ccc(C(=C2C=CC(=[N+](C)C)C=C2)c2ccccc2)cc1.O=C(O)C(=O)O.O=C([O-])C(=O)O.O=C([O-])C(=O)O [malachite green oxalate], the “decrease of neutralizing antibody against B.1.351 vs AAS+RBD group” value [8] was 4 fold.

In the case of CCn1c(-c2nonc2N)nc2c(C#CC(C)(C)O)ncc(OC[C@H]3CCCNC3)c21 [GSK690693], the “decrease of neutralizing antibody against B.1.351 vs AAS+RBD group” value [8] is listed as 7 fold, the “decrease of neutralizing antibody against B.1.617.2 vs AAS+RBD group” value [9] is listed as 6 fold and the “inhibition of IKBKE kinase-dependent activity of IRF3 (GSK690693)” value [10] is listed as “inhibit the IKBKE kinase-dependent activity of IRF3”. The “inhibition of STING-dependent IRF3 activation” value (STING-dependent IRF3) was “inhibit the activation of STING-dependent IRF3”.

C=C1[C@@H](C)[C@H]2[C@H](Cc3ccccc3)NC(=O)[C@]23[C@H](OC(C)=O)/C=C/[C@@](C)(O)C(=O)[C@@H](C)C/C=C/[C@H]3[C@@H]1O [cytochalasin D] showed an inhibition at 5 µM (DC 2.4 cells [7]) of 46%.

From article PMC8752318 (Nano Today, 2022)
